Assay results from ChEMBL document CHEMBL3864121, “Development of ebsulfur analogues as potent antibacterials against methicillin-resistant Staphylococcus aureus” (Bioorg Med Chem, 2016).
Values after ≈ are worked out from the molar mass of the structure shown.

Experiments:
Staphylococcus aureus [1] = assay: Antibacterial activity against methicillin-resistant Staphylococcus aureus ATCC 33591 measured after overnight incubation by broth double-dilution method; assay type: functional
Procedure, shortened: (§1)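 MIC by broth double-dilution in liquid Mueller-Hinton medium. Values are reported in µg/mL.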

Staphylococcus aureus [2] = assay: Antibacterial activity against methicillin-resistant Staphylococcus aureus C2 measured after overnight incubation by broth double-dilution method; assay type: functional; procedure, shortened: as §1
[3] = system: Staphylococcus epidermidis; assay: Antibacterial activity against Staphylococcus epidermidis ATCC 35984 measured after overnight incubation by broth double-dilution method; assay type: functional; settings: RP62A
Procedure, shortened: (§2)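 MIC by broth double-dilution in Mueller-Hinton medium. Re-testing at the time-kill inoculum used 1×10^6 CFU/mL.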

Staphylococcus aureus [4] = assay: Antibacterial activity against methicillin-resistant Staphylococcus aureus 2 measured after overnight incubation by broth double-dilution method; assay type: functional; procedure, shortened: as §1
Staphylococcus aureus [5] = assay: Antibacterial activity against methicillin-resistant Staphylococcus aureus S14 measured after overnight incubation by broth double-dilution method; assay type: functional; procedure, shortened: as §1
Enterococcus faecium = assay: Antibacterial activity against Enterococcus faecium BM4105-RF measured after overnight incubation by broth double-dilution method; assay type: functional; procedure, shortened: as §1
Enterococcus = assay: Antibacterial activity against Vancomycin-resistant Enterococcus measured after overnight incubation by broth double-dilution method; assay type: functional; procedure, shortened: as §1
Staphylococcus aureus [6] = assay: Antibacterial activity against methicillin-resistant Staphylococcus aureus USA100 measured after overnight incubation by broth double-dilution method; assay type: functional; procedure, shortened: as §1
Staphylococcus aureus [7] = assay: Antibacterial activity against methicillin-resistant Staphylococcus aureus USA200 measured after overnight incubation by broth double-dilution method; assay type: functional; procedure, shortened: as §1
Enterococcus faecalis [8] = assay: Antibacterial activity against Enterococcus faecalis ATCC 49533 measured after overnight incubation by broth double-dilution method; assay type: functional; procedure, shortened: as §2
Staphylococcus aureus [9] = assay: Antibacterial activity against methicillin-resistant Staphylococcus aureus C16 measured after overnight incubation by broth double-dilution method; assay type: functional; procedure, shortened: as §1
[10] = Solubility of compound in Muller-Hinton medium; assay type: physicochemical
Staphylococcus aureus [11] = assay: Antibacterial activity against methicillin-resistant Staphylococcus aureus 1 measured after overnight incubation by broth double-dilution method; assay type: functional; procedure, shortened: as §1
Enterococcus faecalis [12] = assay: Antibacterial activity against Enterococcus faecalis ATCC 29212 measured after overnight incubation by broth double-dilution method; assay type: functional; procedure, shortened: as §2
Listeria monocytogenes = assay: Antibacterial activity against Listeria monocytogenes ATCC 19115 measured after overnight incubation by broth double-dilution method; assay type: functional; procedure, shortened: as §2
Staphylococcus aureus [13] = assay: Antibacterial activity against methicillin-resistant Staphylococcus aureus C1 measured after overnight incubation by broth double-dilution method; assay type: functional; procedure, shortened: as §1
Staphylococcus aureus [14] = assay: Antibacterial activity against methicillin-resistant Staphylococcus aureus NRS77 measured after overnight incubation by broth double-dilution method; assay type: functional; procedure, shortened: as §1
Staphylococcus aureus [15] = assay: Antibacterial activity against methicillin-resistant Staphylococcus aureus C7 measured after overnight incubation by broth double-dilution method; assay type: functional; procedure, shortened: as §1
Staphylococcus aureus [16] = assay: Antibacterial activity against methicillin-resistant Staphylococcus aureus S22 measured after overnight incubation by broth double-dilution method; assay type: functional; procedure, shortened: as §1
Staphylococcus aureus [17] = assay: Antibacterial activity against methicillin-resistant Staphylococcus aureus NRS4 measured after overnight incubation by broth double-dilution method; assay type: functional; procedure, shortened: as §1
[18] = system: Mycolicibacterium smegmatis; assay: Antibacterial activity against Mycobacterium smegmatis MC2-155 measured after overnight incubation by broth double-dilution method; assay type: functional; settings: str. MC2 155; procedure, shortened: as §1
Staphylococcus aureus [19] = assay: Antibacterial activity against methicillin-resistant Staphylococcus aureus S17 measured after overnight incubation by broth double-dilution method; assay type: functional; procedure, shortened: as §1
Staphylococcus aureus [20] = assay: Antibacterial activity against methicillin-sensitive Staphylococcus aureus ATCC 25923 measured after overnight incubation by broth double-dilution method; assay type: functional; procedure, shortened: as §1
Staphylococcus aureus [21] = assay: Antibacterial activity against methicillin-sensitive Staphylococcus aureus ATCC 29213 measured after overnight incubation by broth double-dilution method; assay type: functional; procedure, shortened: as §1
Staphylococcus aureus [22] = assay: Antibacterial activity against methicillin-resistant Staphylococcus aureus USA300 measured after overnight incubation by broth double-dilution method; assay type: functional; procedure, shortened: as §1
Staphylococcus aureus [23] = assay: Antibacterial activity against methicillin-resistant Staphylococcus aureus G1 measured after overnight incubation by broth double-dilution method; assay type: functional; procedure, shortened: as §1
Staphylococcus aureus [24] = assay: Antibacterial activity against methicillin-resistant Staphylococcus aureus G6 measured after overnight incubation by broth double-dilution method; assay type: functional; procedure, shortened: as §1
Staphylococcus aureus [25] = assay: Antibacterial activity against methicillin-resistant Staphylococcus aureus BRS3 measured after overnight incubation by broth double-dilution method; assay type: functional; procedure, shortened: as §1
Staphylococcus aureus [26] = assay: Antibacterial activity against methicillin-resistant Staphylococcus aureus NRS51 measured after overnight incubation by broth double-dilution method; assay type: functional; procedure, shortened: as §1
Staphylococcus aureus [27] = assay: Antibacterial activity against methicillin-resistant Staphylococcus aureus G12 measured after overnight incubation by broth double-dilution method; assay type: functional; procedure, shortened: as §1
Staphylococcus aureus [28] = assay: Antibacterial activity against methicillin-resistant Staphylococcus aureus S24 measured after overnight incubation by broth double-dilution method; assay type: functional; procedure, shortened: as §1
Staphylococcus aureus [29] = assay: Antibacterial activity against methicillin-resistant Staphylococcus aureus G14 measured after overnight incubation by broth double-dilution method; assay type: functional; procedure, shortened: as §1
Staphylococcus aureus [30] = assay: Antibacterial activity against methicillin-resistant Staphylococcus aureus USA600 measured after overnight incubation by broth double-dilution method; assay type: functional; procedure, shortened: as §1
Staphylococcus aureus [31] = assay: Antibacterial activity against methicillin-resistant Staphylococcus aureus C14 measured after overnight incubation by broth double-dilution method; assay type: functional; procedure, shortened: as §1
Staphylococcus aureus [32] = assay: Antibacterial activity against methicillin-resistant Staphylococcus aureus C19 measured after overnight incubation by broth double-dilution method; assay type: functional; procedure, shortened: as §1
Staphylococcus aureus [33] = assay: Antibacterial activity against methicillin-sensitive Staphylococcus aureus ATCC 6538 measured after overnight incubation by broth double-dilution method; assay type: functional; procedure, shortened: as §1

## O=c1c2ccccc2sn1-c1ccccn1
Staphylococcus aureus [1]
  MIC: 3.9 µg/mL (≈ 17.1 µM)
Staphylococcus aureus [2]
  MIC: 7.8 µg/mL (≈ 34.2 µM)
[3]
  MIC: 3.9 µg/mL (≈ 17.1 µM)
Staphylococcus aureus [4]
  MIC: 7.8 µg/mL (≈ 34.2 µM)
Staphylococcus aureus [5]
  MIC: 2 µg/mL (≈ 8.76 µM)
Enterococcus faecium
  MIC: > 125 µg/mL
Enterococcus
  MIC: 7.8 µg/mL (≈ 34.2 µM)
Staphylococcus aureus [6]
  MIC: 7.8 µg/mL (≈ 34.2 µM)
Staphylococcus aureus [7]
  MIC: 7.8 µg/mL (≈ 34.2 µM)
Enterococcus faecalis [8]
  MIC: > 125 µg/mL
Staphylococcus aureus [9]
  MIC: 7.8 µg/mL (≈ 34.2 µM)
[10]
  solubility: Soluble
Staphylococcus aureus [11]
  MIC: 15.6 µg/mL (≈ 68.3 µM)
Enterococcus faecalis [12]
  MIC: > 125 µg/mL
Listeria monocytogenes
  MIC: 7.8 µg/mL (≈ 34.2 µM)
Staphylococcus aureus [13]
  MIC: 3.9 µg/mL (≈ 17.1 µM)
Staphylococcus aureus [14]
  MIC: 15.6 µg/mL (≈ 68.3 µM)
Staphylococcus aureus [15]
  MIC: 7.8 µg/mL (≈ 34.2 µM)
Staphylococcus aureus [16]
  MIC: 7.8 µg/mL (≈ 34.2 µM)
Staphylococcus aureus [17]
  MIC: 15.6 µg/mL (≈ 68.3 µM)
[18]
  MIC: 7.8 µg/mL (≈ 34.2 µM)
Staphylococcus aureus [19]
  MIC: 7.8 µg/mL (≈ 34.2 µM)
Staphylococcus aureus [20]
  MIC: 7.8 µg/mL (≈ 34.2 µM)
Staphylococcus aureus [21]
  MIC: 7.8 µg/mL (≈ 34.2 µM)
Staphylococcus aureus [22]
  MIC: 7.8 µg/mL (≈ 34.2 µM)
Staphylococcus aureus [23]
  MIC: 7.8 µg/mL (≈ 34.2 µM)
Staphylococcus aureus [24]
  MIC: 7.8 µg/mL (≈ 34.2 µM)
Staphylococcus aureus [25]
  MIC: 15.6 µg/mL (≈ 68.3 µM)
Staphylococcus aureus [26]
  MIC: 7.8 µg/mL (≈ 34.2 µM)
Staphylococcus aureus [27]
  MIC: 7.8 µg/mL (≈ 34.2 µM)
Staphylococcus aureus [28]
  MIC: 7.8 µg/mL (≈ 34.2 µM)
Staphylococcus aureus [29]
  MIC: 7.8 µg/mL (≈ 34.2 µM)
Staphylococcus aureus [30]
  MIC: 15.6 µg/mL (≈ 68.3 µM)
Staphylococcus aureus [31]
  MIC: 7.8 µg/mL (≈ 34.2 µM)
Staphylococcus aureus [32]
  MIC: 7.8 µg/mL (≈ 34.2 µM)
Staphylococcus aureus [33]
  MIC: 7.8 µg/mL (≈ 34.2 µM)
